Laboratory results as given in ChEMBL document CHEMBL2062487, “Design, synthesis and evaluation of clinafloxacin triazole hybrids as a new type of antibacterial and antifungal agents” (2012).
Converted amounts (≈) assume the structure as drawn.

What was measured:
[1] = Antibacterial activity against Bacillus proteus by two fold broth dilution method; type: functional
Method in brief: (§1)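 MIC was determined by twofold broth dilution in microplates, following NCCLS recommendations. Clinafloxacin, chloramphenicol and fluconazole served as positive controls. Values are given in μg/mL.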

Pseudomonas aeruginosa = assay: Antibacterial activity against Pseudomonas aeruginosa by two fold broth dilution method; type: functional; method in brief: as §1
Bacillus subtilis = assay: Antibacterial activity against Bacillus subtilis ATCC 6633 by two fold broth dilution method; type: functional; method in brief: as §1
Micrococcus luteus [2] = assay: Antibacterial activity against Micrococcus luteus ATCC 4698 by two fold broth dilution method; type: functional; details: NCTC 2665; method in brief: as §1
Escherichia coli = assay: Antibacterial activity against Escherichia coli JM109 by two fold broth dilution method; type: functional; method in brief: as §1
Staphylococcus aureus [3] = assay: Antibacterial activity against methicillin-resistant Staphylococcus aureus N 315 by two fold broth dilution method; type: functional; details: N315
Method in brief: (§2)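 Twofold broth dilution in 96-well microtest plates following NCCLS guidance. Endpoint is the MIC (µg/mL), the lowest concentration that inhibits growth. Clinafloxacin, chloramphenicol and fluconazole served as positive controls.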

Candida albicans = assay: Antifungal activity against Candida albicans ATCC 76615 by two fold broth dilution method; type: functional; method in brief: as §1
Candida = assay: Antifungal activity against Candida mycoderma by two fold broth dilution method; type: functional; method in brief: as §1
Staphylococcus aureus [4] = assay: Antibacterial activity against Staphylococcus aureus ATCC […] by two fold broth dilution method; type: functional; method in brief: as §1
Shigella dysenteriae = assay: Antibacterial activity against Shigella dysenteriae by two fold broth dilution method; type: functional; method in brief: as §2
Micrococcus luteus [5] = assay: Ratio of chloramphenicol MIC to compound MIC for Micrococcus luteus ATCC 4698; type: functional, NCTC 2665
Bacillus = assay: Ratio of clinafloxacin MIC to compound MIC for Bacillus proteus; type: functional

SMILES	MIC [1]	MIC (Pseudomonas aeruginosa)	MIC (Bacillus subtilis)	MIC (Micrococcus luteus [2])	MIC (Escherichia coli)	MIC (Staphylococcus aureus [3])	MIC (Candida albicans)	MIC (Candida)	MIC (Staphylococcus aureus [4])	MIC (Shigella dysenteriae)	Ratio (Micrococcus luteus [5])	Ratio (Bacillus)
Cc1ccc(C(=O)Cn2cncn2)cc1	> 512 µg/mL	32 µg/mL (≈ 159 µM)	256 µg/mL (≈ 1270 µM)	> 512 µg/mL	32 µg/mL (≈ 159 µM)	> 512 µg/mL	> 512 µg/mL	> 512 µg/mL	> 512 µg/mL	> 512 µg/mL		
O=C(Cn1cncn1)c1ccc(Cl)cc1	512 µg/mL (≈ 2310 µM)	512 µg/mL (≈ 2310 µM)	> 512 µg/mL	> 512 µg/mL	> 512 µg/mL	512 µg/mL (≈ 2310 µM)	512 µg/mL (≈ 2310 µM)	> 512 µg/mL	512 µg/mL (≈ 2310 µM)	512 µg/mL (≈ 2310 µM)		
O=C(Cn1cncn1)c1ccc(F)cc1	> 512 µg/mL	512 µg/mL (≈ 2500 µM)	> 512 µg/mL	> 512 µg/mL	> 512 µg/mL	> 512 µg/mL	> 512 µg/mL	> 512 µg/mL	> 512 µg/mL	> 512 µg/mL		
O=C(Cn1cncn1)c1ccc(Cl)c(Cl)c1	256 µg/mL (≈ 1000 µM)	128 µg/mL (≈ 500 µM)	512 µg/mL (≈ 2000 µM)	512 µg/mL (≈ 2000 µM)	32 µg/mL (≈ 125 µM)	> 512 µg/mL	> 512 µg/mL	512 µg/mL (≈ 2000 µM)	256 µg/mL (≈ 1000 µM)	512 µg/mL (≈ 2000 µM)		
O=C(Cn1cncn1)c1ccc(F)c(F)c1	> 512 µg/mL	256 µg/mL (≈ 1150 µM)	512 µg/mL (≈ 2290 µM)	512 µg/mL (≈ 2290 µM)	64 µg/mL (≈ 287 µM)	> 512 µg/mL	> 512 µg/mL	512 µg/mL (≈ 2290 µM)	> 512 µg/mL	512 µg/mL (≈ 2290 µM)		
O=C(Cn1cncn1)c1ccc(Cl)cc1Cl	512 µg/mL (≈ 2000 µM)	256 µg/mL (≈ 1000 µM)	512 µg/mL (≈ 2000 µM)	> 512 µg/mL	128 µg/mL (≈ 500 µM)	> 512 µg/mL	512 µg/mL (≈ 2000 µM)	> 512 µg/mL	> 512 µg/mL	512 µg/mL (≈ 2000 µM)		
O=C(Cn1cncn1)c1ccc(F)cc1F	512 µg/mL (≈ 2290 µM)	256 µg/mL (≈ 1150 µM)	512 µg/mL (≈ 2290 µM)	512 µg/mL (≈ 2290 µM)	32 µg/mL (≈ 143 µM)	> 512 µg/mL	512 µg/mL (≈ 2290 µM)	> 512 µg/mL	512 µg/mL (≈ 2290 µM)	512 µg/mL (≈ 2290 µM)		
Fc1ccc(C2(Cn3cncn3)CO2)c(F)c1 (racemic)	32 µg/mL (≈ 135 µM)	16 µg/mL (≈ 67.5 µM)	16 µg/mL (≈ 67.5 µM)	32 µg/mL (≈ 135 µM)	32 µg/mL (≈ 135 µM)	128 µg/mL (≈ 540 µM)	64 µg/mL (≈ 270 µM)	8 µg/mL (≈ 33.7 µM)	256 µg/mL (≈ 1080 µM)	32 µg/mL (≈ 135 µM)		
Cc1ccc(C2(Cn3cncn3)CO2)cc1 (racemic)	256 µg/mL (≈ 1190 µM)	256 µg/mL (≈ 1190 µM)	8 µg/mL (≈ 37.2 µM)	1 µg/mL (≈ 4.65 µM)	256 µg/mL (≈ 1190 µM)	512 µg/mL (≈ 2380 µM)	256 µg/mL (≈ 1190 µM)	1 µg/mL (≈ 4.65 µM)	256 µg/mL (≈ 1190 µM)	256 µg/mL (≈ 1190 µM)	8	
Clc1ccc(C2(Cn3cncn3)CO2)cc1 (racemic)	16 µg/mL (≈ 67.9 µM)	32 µg/mL (≈ 136 µM)	16 µg/mL (≈ 67.9 µM)	32 µg/mL (≈ 136 µM)	32 µg/mL (≈ 136 µM)	256 µg/mL (≈ 1090 µM)	32 µg/mL (≈ 136 µM)	32 µg/mL (≈ 136 µM)	64 µg/mL (≈ 272 µM)	32 µg/mL (≈ 136 µM)		
Fc1ccc(C2(Cn3cncn3)CO2)cc1 (racemic)	128 µg/mL (≈ 584 µM)	128 µg/mL (≈ 584 µM)	8 µg/mL (≈ 36.5 µM)	8 µg/mL (≈ 36.5 µM)	128 µg/mL (≈ 584 µM)	128 µg/mL (≈ 584 µM)	64 µg/mL (≈ 292 µM)	8 µg/mL (≈ 36.5 µM)	256 µg/mL (≈ 1170 µM)	64 µg/mL (≈ 292 µM)		
Clc1ccc(C2(Cn3cncn3)CO2)cc1Cl (racemic)	32 µg/mL (≈ 118 µM)	128 µg/mL (≈ 474 µM)	16 µg/mL (≈ 59.2 µM)	16 µg/mL (≈ 59.2 µM)	128 µg/mL (≈ 474 µM)	256 µg/mL (≈ 948 µM)	64 µg/mL (≈ 237 µM)	16 µg/mL (≈ 59.2 µM)	128 µg/mL (≈ 474 µM)	64 µg/mL (≈ 237 µM)		
Fc1ccc(C2(Cn3cncn3)CO2)cc1F (racemic)	64 µg/mL (≈ 270 µM)	64 µg/mL (≈ 270 µM)	32 µg/mL (≈ 135 µM)	8 µg/mL (≈ 33.7 µM)	128 µg/mL (≈ 540 µM)	256 µg/mL (≈ 1080 µM)	128 µg/mL (≈ 540 µM)	8 µg/mL (≈ 33.7 µM)	256 µg/mL (≈ 1080 µM)	64 µg/mL (≈ 270 µM)		
Clc1ccc(C2(Cn3cncn3)CO2)c(Cl)c1 (racemic)	64 µg/mL (≈ 237 µM)	128 µg/mL (≈ 474 µM)	32 µg/mL (≈ 118 µM)	32 µg/mL (≈ 118 µM)	256 µg/mL (≈ 948 µM)	256 µg/mL (≈ 948 µM)	32 µg/mL (≈ 118 µM)	16 µg/mL (≈ 59.2 µM)	256 µg/mL (≈ 948 µM)	64 µg/mL (≈ 237 µM)		
Cc1ccc(C(O)(CNC2CCN(c3c(F)cc4c(=O)c(C(=O)O)cn(C5CC5)c4c3Cl)C2)Cn2cncn2)cc1 (racemic)	0.5 µg/mL (≈ 0.861 µM)	0.5 µg/mL (≈ 0.861 µM)	0.5 µg/mL (≈ 0.861 µM)	2 µg/mL (≈ 3.44 µM)	1 µg/mL (≈ 1.72 µM)	0.25 µg/mL (≈ 0.43 µM)	0.5 µg/mL (≈ 0.861 µM)	0.5 µg/mL (≈ 0.861 µM)	2 µg/mL (≈ 3.44 µM)	0.5 µg/mL (≈ 0.861 µM)		
O=C(O)c1cn(C2CC2)c2c(Cl)c(N3CCC(NCC(O)(Cn4cncn4)c4ccc(Cl)cc4)C3)c(F)cc2c1=O (racemic)	512 µg/mL (≈ 851 µM)	> 512 µg/mL	> 512 µg/mL	> 512 µg/mL	32 µg/mL (≈ 53.2 µM)	> 512 µg/mL	> 512 µg/mL	> 512 µg/mL	> 512 µg/mL	> 512 µg/mL		
O=C(O)c1cn(C2CC2)c2c(Cl)c(N3CCC(NCC(O)(Cn4cncn4)c4ccc(F)cc4)C3)c(F)cc2c1=O (racemic)	0.5 µg/mL (≈ 0.855 µM)	0.5 µg/mL (≈ 0.855 µM)	1 µg/mL (≈ 1.71 µM)	0.5 µg/mL (≈ 0.855 µM)	1 µg/mL (≈ 1.71 µM)	2 µg/mL (≈ 3.42 µM)	1 µg/mL (≈ 1.71 µM)	0.5 µg/mL (≈ 0.855 µM)	2 µg/mL (≈ 3.42 µM)	0.5 µg/mL (≈ 0.855 µM)		
O=C(O)c1cn(C2CC2)c2c(Cl)c(N3CCC(NCC(O)(Cn4cncn4)c4ccc(Cl)c(Cl)c4)C3)c(F)cc2c1=O (racemic)	0.25 µg/mL (≈ 0.393 µM)	0.5 µg/mL (≈ 0.786 µM)	32 µg/mL (≈ 50.3 µM)	0.5 µg/mL (≈ 0.786 µM)	4 µg/mL (≈ 6.29 µM)	0.25 µg/mL (≈ 0.393 µM)	2 µg/mL (≈ 3.15 µM)	0.5 µg/mL (≈ 0.786 µM)	8 µg/mL (≈ 12.6 µM)	0.5 µg/mL (≈ 0.786 µM)		
O=C(O)c1cn(C2CC2)c2c(Cl)c(N3CCC(NCC(O)(Cn4cncn4)c4ccc(F)c(F)c4)C3)c(F)cc2c1=O (racemic)	0.5 µg/mL (≈ 0.829 µM)	0.5 µg/mL (≈ 0.829 µM)	0.5 µg/mL (≈ 0.829 µM)	0.5 µg/mL (≈ 0.829 µM)	1 µg/mL (≈ 1.66 µM)	0.5 µg/mL (≈ 0.829 µM)	0.5 µg/mL (≈ 0.829 µM)	0.5 µg/mL (≈ 0.829 µM)	0.5 µg/mL (≈ 0.829 µM)	0.5 µg/mL (≈ 0.829 µM)		
O=C(O)c1cn(C2CC2)c2c(Cl)c(N3CCC(NCC(O)(Cn4cncn4)c4ccc(Cl)cc4Cl)C3)c(F)cc2c1=O (racemic)	1 µg/mL (≈ 1.57 µM)	2 µg/mL (≈ 3.15 µM)	32 µg/mL (≈ 50.3 µM)	0.5 µg/mL (≈ 0.786 µM)	4 µg/mL (≈ 6.29 µM)	4 µg/mL (≈ 6.29 µM)	4 µg/mL (≈ 6.29 µM)	0.5 µg/mL (≈ 0.786 µM)	4 µg/mL (≈ 6.29 µM)	0.5 µg/mL (≈ 0.786 µM)		
O=C(O)c1cn(C2CC2)c2c(Cl)c(N3CCC(NCC(O)(Cn4cncn4)c4ccc(F)cc4F)C3)c(F)cc2c1=O (racemic)	0.25 µg/mL (≈ 0.415 µM)	0.5 µg/mL (≈ 0.829 µM)	0.5 µg/mL (≈ 0.829 µM)	0.5 µg/mL (≈ 0.829 µM)	1 µg/mL (≈ 1.66 µM)	0.25 µg/mL (≈ 0.415 µM)	0.5 µg/mL (≈ 0.829 µM)	0.5 µg/mL (≈ 0.829 µM)	0.5 µg/mL (≈ 0.829 µM)	0.5 µg/mL (≈ 0.829 µM)		2
O=C(N[C@H](CO)[C@H](O)c1ccc([N+](=O)[O-])cc1)C(Cl)Cl [CHLORAMPHENICOL]	32 µg/mL (≈ 99 µM)	32 µg/mL (≈ 99 µM)	32 µg/mL (≈ 99 µM)	8 µg/mL (≈ 24.8 µM)	32 µg/mL (≈ 99 µM)	16 µg/mL (≈ 49.5 µM)	> 512 µg/mL	> 512 µg/mL	16 µg/mL (≈ 49.5 µM)	32 µg/mL (≈ 99 µM)		
NC1CCN(c2c(F)cc3c(=O)c(C(=O)O)cn(C4CC4)c3c2Cl)C1 (configuration not stated) [CLINAFLOXACIN]	0.5 µg/mL (≈ 1.37 µM)	0.5 µg/mL (≈ 1.37 µM)	0.5 µg/mL (≈ 1.37 µM)	0.5 µg/mL (≈ 1.37 µM)	0.5 µg/mL (≈ 1.37 µM)	1 µg/mL (≈ 2.73 µM)	> 512 µg/mL	> 512 µg/mL	0.5 µg/mL (≈ 1.37 µM)	1 µg/mL (≈ 2.73 µM)		
OC(Cn1cncn1)(Cn1cncn1)c1ccc(F)cc1F [FLUCONAZOLE]	> 512 µg/mL	> 512 µg/mL	> 512 µg/mL	> 512 µg/mL	> 512 µg/mL	> 512 µg/mL	0.5 µg/mL (≈ 1.63 µM)	0.5 µg/mL (≈ 1.63 µM)	> 512 µg/mL	> 512 µg/mL		
